From PubChem BioAssay
Jurkat NFkB inh: lowers PMA/ionomycin-induced NF-kB signal in Jurkat cells; PMA/ionomycin-induced NF-kB luciferase reporter, luminescence; inhibition, % at 4 µM; 330,000 compounds, 0.53% hits; AID 435003; in the data active = inhibition above about 50%
697 NFkB inh: inhibitors of the PMA/ionomycin-induced NF-kB reporter in 697 B cells; 697 B-cell NF-kB luciferase reporter, 16 h; inhibition, % at 4 µM; 330,000 compounds, 0.33% hits; AID 435022; in the data active = inhibition above about 35%
VIM-2 inhibitor: blocks Pseudomonas aeruginosa VIM-2 metallo-beta-lactamase; AID 1527; inhibition, % at 5.6 µM; 290,000 compounds, 0.89% hits; purified VIM-2, nitrocefin hydrolysis, epi-absorbance fluorescence;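 active = inhibition above the mean of all tested compounds plus 3 SD, cutoff set per screening run, cut at about 7.5% in these data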;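 also: red hydrolysis product quenches plate fluorescence so inhibitors raise well fluorescence; 0% = enzyme with DMSO and 100% = DMSO without enzyme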
Mdm2-MdmX inh: human Mdm2/MdmX binding inhibition | O15151+Q00987 | SaOS-2 split-luciferase Mdm2/MdmX complementation, luminescence | inhibition, % at 8 µM | 330,000 compounds, 3% hits;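 active = inhibition of at least 50% at 8 µM in the primary screen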
Target sequence (O15151 whole entry, looked up): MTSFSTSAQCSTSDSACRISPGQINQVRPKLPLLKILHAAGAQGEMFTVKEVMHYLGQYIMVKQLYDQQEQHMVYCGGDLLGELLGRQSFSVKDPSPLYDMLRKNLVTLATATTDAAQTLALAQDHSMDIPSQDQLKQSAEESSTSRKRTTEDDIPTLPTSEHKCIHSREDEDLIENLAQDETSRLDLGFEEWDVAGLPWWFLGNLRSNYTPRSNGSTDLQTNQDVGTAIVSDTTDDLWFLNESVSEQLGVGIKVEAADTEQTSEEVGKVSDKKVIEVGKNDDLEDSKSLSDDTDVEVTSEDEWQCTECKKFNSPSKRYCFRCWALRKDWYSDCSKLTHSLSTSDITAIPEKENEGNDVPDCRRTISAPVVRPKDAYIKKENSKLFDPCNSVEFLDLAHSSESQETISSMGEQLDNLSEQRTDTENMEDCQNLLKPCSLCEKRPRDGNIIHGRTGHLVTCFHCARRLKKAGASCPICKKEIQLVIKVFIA
Target sequence (Q00987 whole entry, looked up): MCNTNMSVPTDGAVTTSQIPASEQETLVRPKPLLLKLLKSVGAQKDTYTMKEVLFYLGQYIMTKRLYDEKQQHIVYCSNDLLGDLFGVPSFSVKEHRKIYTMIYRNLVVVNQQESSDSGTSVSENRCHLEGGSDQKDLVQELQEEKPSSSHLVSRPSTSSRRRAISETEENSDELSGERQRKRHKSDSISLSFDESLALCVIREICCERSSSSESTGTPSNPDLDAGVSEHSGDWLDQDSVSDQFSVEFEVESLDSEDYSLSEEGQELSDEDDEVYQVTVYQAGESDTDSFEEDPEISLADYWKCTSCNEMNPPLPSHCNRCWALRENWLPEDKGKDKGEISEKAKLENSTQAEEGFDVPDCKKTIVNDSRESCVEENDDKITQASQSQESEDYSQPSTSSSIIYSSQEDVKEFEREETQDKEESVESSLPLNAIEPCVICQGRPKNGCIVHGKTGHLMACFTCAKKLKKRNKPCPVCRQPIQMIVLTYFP
IMP-1 inhibitor: blocks Pseudomonas aeruginosa IMP-1 metallo-beta-lactamase. 290,000 compounds, 0.45% hits. purified IMP-1, nitrocefin hydrolysis, epi-absorbance fluorescence. inhibition, % at 5.6 µM;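 active = inhibition above the mean plus 3 SD of all compounds in the same screening run, cut at about 4.5% in these data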;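 also: 0% = IMP-1 with DMSO and 100% = DMSO wells lacking enzyme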
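System: purified recombinant IMP-1 beta-lactamase. Medium: Zinc- and detergent-supplemented HEPES buffer, pH 7.1. Compound: one 5.6 µM dose […]. Schedule: 15 min preincubation plus 25 min reaction at 25 °C. Technique: Epi-absorbance fluorescence, 480 nm excitation, 530 nm emission.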
aSyn 5UTR inh: MLPCN primary screen, SNCA 5' untranslated region; alpha-synuclein 5'UTR reporter, inhibitor activity; inhibition, % (tested at 7.5 µM); 300,000 compounds, 0.82% hits; AID 1813; in the data active = inhibition above about 60%;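 also: H4 neuroglioblastoma cells stably carrying SNCA 5'UTR luciferase fusion; 0% = DMSO wells and 100% = positive control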
* = called active by the depositor; . = not tested or not shown. Hits are enriched below; roughly 4.7% of the tested compounds scored in any of these assays.

SMILES	Jurkat NFkB inh	697 NFkB inh	VIM-2 inhibitor	Mdm2-MdmX inh	IMP-1 inhibitor	aSyn 5UTR inh
CC(C)CN1Cc2ccccc2Oc2cc(Br)ccc2S1(=O)=O	.	3.6	.	23.7	.	.
O=C(O)C1C2CCC(CC2)C1C(=O)N1CCN(Cc2ccc(F)cc2)CC1 (stereo unspecified)	9.2	13.9	-0.1	13.1	15.2*	12.3
CCN1C(=O)c2cccc3c(Cl)ccc(c23)C1=O	0.1	24.2	-1.8	11.3	-1.6	-8.9
CNC(=O)/C(C#N)=C/c1c(N2CCCCCC2)nc2ccccn2c1=O	-6.3	-0.7	8.1*	7.6	-1.7	29.6
CC(=O)NC1=NN(C(C)=O)C(C)(c2ccc3ccccc3c2)S1 (stereo unspecified)	0.7	-1.8	0.3	20.8	-4.7	-5.5
COc1ccc(Cl)cc1NC(=O)CN(C)CC(=O)N1CC(=O)Nc2ccccc21	-5.0	1.2	.	28.2	.	.
O=C(Cn1cnc2c(cnn2-c2ccc(Cl)cc2)c1=O)NC1CCCCC1	-0.4	9.3	-2.0	21.1	5.4*	.
COC(=O)C1CN(C(=O)COc2ccccc2)c2ccccc2O1 (stereo unspecified)	-15.6	-0.1	-0.5	-20.5	-1.0	5.5
CCOC(=O)c1ccc(N2CN(C3CCCCC3)CNC2=S)cc1	-5.2	-11.8	-0.4	-1.8	7.2*	-21.2
Cc1ccc(OCC(=O)Nc2ccc3c(c2)nc(CCN2CCN(C)CC2)n3C)cc1	-3.8	4.6	-2.9	13.0	-1.3	105.3*
NS(=O)(=O)c1ccc(CCNC(=O)c2cc([N+](=O)[O-])ccc2N2CCOCC2)cc1	3.7	0.7	.	-51.7	.	.
O=C(O)c1ccc(-c2ccco2)n1Cc1ccccc1	-18.6	2.7	1.9	14.2	8.8*	-5.8
CC1(C)CC2CC(C)(CN2S(=O)(=O)c2ccc(C(=O)Nc3cc(S(=O)(=O)N4CCOCC4)ccc3Cl)cc2)C1 (stereo unspecified)	29.7	-56.5	-0.9	20.0	-1.3	3.8
CCOc1ccccc1NC(=O)CN(c1cc(C)cc(C)c1)S(=O)(=O)c1c(C)noc1C	-0.8	2.8	-0.4	-34.2	-3.2	-21.4
NC(=O)C1CCN(C(=O)COc2ccc3c4c(c(=O)oc3c2)CCCC4)CC1	11.2	26.1	11.2*	9.8	-0.5	1.9
O=c1cc(CO)oc(CN2CCCC2)c1O	-18.7	9.2	-0.9	29.0	8.3*	0.5
CCCn1c(C(C)Nc2nc(-c3cccc(Br)c3)cs2)nc2ccccc21 (stereo unspecified)	-15.2	-16.3	7.9*	-1.2	-1.2	7.3
COc1ccc(NC(=O)c2cnn(-c3ccccc3)c2C)c(OC)c1	0.2	1.2	-1.0	-31.3	-2.8	1.6
CC(C)n1c(SCC(=O)Nc2ccc(F)cc2)nnc1C1CC1	0.2	26.5	-1.9	11.2	-1.1	-9.5
COc1cccc(NS(=O)(=O)c2ccc3c(c2)C2C=CCC2C(c2ccc(C(=O)O)cc2)N3)c1 (stereo unspecified)	.	.	-4.6	.	22.3*	18.3
O=C(Nc1cccc(Cl)c1)Nc1cccc(C(=O)O)c1	26.7	-40.9	-2.2	-4.5	-2.9	54.6
Cc1cc(OCC(=O)N2CCOCC2)cc2oc(=O)c3ccccc3c12	6.2	-1.0	9.5*	14.1	-1.8	2.5
CCOC(=O)c1sc(NC(=O)c2cccc(S(=O)(=O)N3c4ccccc4CC3C)c2)cc1C (stereo unspecified)	-8.8	-19.7	-1.4	19.2	1.4	79.5*
O=C(N/N=C/c1ccc(Cl)cc1Cl)c1ccc2nc[nH]c2c1	10.5	18.5	-0.9	1.8	8.8*	-31.4
CCC(=O)Nc1ccc(NC(=S)NC(=O)/C=C/c2ccco2)cc1	12.3	-20.6	-2.5	24.4	-1.6	-31.8
SMILES	Jurkat NFkB inh	697 NFkB inh	VIM-2 inhibitor	Mdm2-MdmX inh	IMP-1 inhibitor	aSyn 5UTR inh
C#CCOCCOCCOCCNc1nc(N2CCN(C(=O)[C@H](CCC(=O)O)n3cc(C(N)CC(C)C)nn3)CC2)nc(N2CCN(C(=O)[C@H](Cc3ccc(O)cc3)n3cc(C(N)CC(C)C)nn3)CC2)n1 (stereo partly specified)	-0.4	8.6	-1.5	10.4	-2.8	17.0
CC(NC(=O)Cc1ccc(-c2ccccc2)cc1)c1ccccc1 (stereo unspecified)	2.7	-26.5	0.1	30.9	5.0*	15.2
COc1cc(OC)cc(C(=O)N2CCN(Cc3ccc4c(c3)OCO4)CC2)c1	-3.5	-16.9	0.2	-3.6	-1.4	16.8
S=c1sc2c(Cl)ncnc2n1-c1ccccc1	.	.	-0.8	.	-2.1	92.9*
CC1(C)C(=O)Nc2ccccc2N1C(=O)COc1ccccc1C#N	1.8	17.8	.	3.2	.	.
C=CCOc1nc(-c2ccccc2Cl)nc2ccccc12	-9.0	-6.6	-3.0	-5.2	-3.9	72.1*
Cc1ccc(C)c(NC(=O)C2CCCN(c3cnccn3)C2)c1 (stereo unspecified)	5.9	-6.8	0.3	9.0	-0.9	-7.8
COC(=O)c1c(NC(=O)COC(=O)c2ccccc2O)sc2c1CCCCC2	-26.1	-11.3	-1.7	30.1	0.7	3.8
O=C(O)CN1CCCC1=Nc1ccccc1	10.5	9.5	2.5	-19.1	4.8*	-22.3
CCOC(=O)C(=CNc1ccc(-c2ccco2)c(Cl)c1)C(=O)OCC	19.3	7.3	0.9	9.8	6.4*	-30.2
COC(=O)COc1ccc2c(=O)c(-c3ccccc3)coc2c1	-12.0	-11.1	0.9	-31.8	-0.2	-11.6
CCOC(=O)C1=C(C)Nc2ncnn2C1/C=C/c1ccccc1 (stereo unspecified)	4.8	5.8	-4.2	27.4	-5.9	33.1
CC(=O)c1ccccc1OCCOCCOCCOc1ccccc1C(C)=O	7.5	6.3	-1.7	-12.2	-1.9	67.3*
C=CCn1c(=N)c(S(=O)(=O)c2ccc(C)c(C)c2)cc2c(=O)n3ccccc3nc21	-2.9	-4.0	12.2*	32.0	-1.1	40.0
Cc1cnc(C(=O)OCC(=O)N(C(C)C)C(C)C)cn1	12.0	-2.5	0.3	32.1	5.4*	12.4
C=CCNC(=O)CSc1nnc(-c2ccccc2Br)n1-c1cccc(C(F)(F)F)c1	-2.3	14.0	-3.4	7.7	-2.4	18.0
Cc1ccccc1NC1=C(Cl)C(=O)N(C2CCCCC2)C1=O	12.5	5.7	-2.1	8.1	8.2*	-132.8
NC(=O)CC(NC(=O)Cc1ccc(Br)cc1)c1ccc(NC2CCCCCC2)c([N+](=O)[O-])c1 (stereo unspecified)	18.4	7.6	.	39.0	.	-13.3
CC1O[C@@H](O[C@H](C)CC[C@@H](C)O)C(O)C[C@H]1O (stereo partly specified)	12.7	24.5	.	12.6	.	6.6
N/C(=N\OC(=O)Nc1ccc(Cl)cc1)c1ncc(C(F)(F)F)cc1Cl	-6.7	7.4	-6.1	26.9	-3.4	-72.9
CC(C)(C)c1cc[n+](C2=C([O-])c3ccccc3C(=O)/C2=N\S(=O)(=O)c2cccs2)cc1	28.6	-7.4	3.3	49.5	7.0*	68.7*
Cc1nn(CCC(=O)NCc2ccc(OC(C)C)cc2)c(=O)c2nn(-c3ccccc3)c(C)c12	7.8	-0.8	-0.4	-8.7	-1.5	9.6
COC(=O)C1=C[C@@H](C(=O)OC)[C@@H]2C3=C(C(=O)[C@@]2(C)NC(=O)c2ccccc2)[C@H](c2ccccc2)[C@@H]2C(=O)NC(=O)[C@@H]2[C@@H]3C1	-14.8	9.3	.	1.2	.	0.4
Cc1ccc(-c2cc(C(=O)N/N=C/c3c[nH]c4ccccc34)[nH]n2)cc1	.	.	-0.6	.	1.3	77.5*
c1c2c(cc3sc(N4CCOCC4)nc13)OCCO2	-0.3	-42.0	-2.5	36.1	-3.0	94.2*
CCN1CCN(C(c2cc3cccc(C)c3[nH]c2=O)c2nnnn2Cc2ccccc2)CC1 (stereo unspecified)	7.5	8.7	-1.6	14.1	-0.1	-36.3
CCN(CC)c1ccc(/C=N/n2c(-c3ccccc3Br)n[nH]c2=S)cc1	33.4	-0.4	-3.0	-11.8	-3.8	77.5*
